Test results taken from PMC8176629 (European journal of medicinal chemistry, 2021).
Entries after “also recorded” stand apart in the source; their conditions may differ. Read-outs that look alike come from different tables or passages of the source.

Tests used:
[1] = system: HIV-1NL4–3; test: HIV-1/NL4–3 replication inhibition assay in MT-4 lymphocytes; assay type: cell-based; conditions: for activity compared with 4 (EC50 0.019 μM): HIV-1NL4–3 infected MT-4 cell lines
How it was run: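 MT-4 cells infected with HIV-1 NL4-3 at MOI 0.01 in the presence of test compound. Culture supernatants were harvested on day 4 post-infection, and p24 antigen was measured by capture ELISA. IC50 was taken as the concentration that inhibits NL4-3 replication by 50%.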

[2] = system: HIV-1NL4–3; conditions: cited from earlier work
[3] = system: NL4–3/V370A; conditions: most prevalent bevirimat-resistant polymorphism; cited from earlier work
[4] = Human immunodeficiency virus 1, Lymphocyte, read-out: PIC50 (experimental)
[5] = Human immunodeficiency virus 1, MT4, 96 h

## C=C(C)[C@@H]1CC[C@]2(C(=O)O)CC[C@]3(C)[C@H](CC[C@@H]4[C@@]5(C)CC[C@H](OC(=O)CC(C)(C)C(=O)O)C(C)(C)[C@@H]5CC[C@]43C)[C@@H]12 [Compound 3, 3-O-(3′,3′-dimethylsuccinyl)betulinic acid, reference compound]
[1]; [4]
  IC50: 0.0646 µM
[1]; [5]
  IC50: 0.065 ± 0.0019 µM

## C=C(C)[C@@H]1CC[C@]2(C(=O)N3CCN(C(=O)/C=C/c4ccc5c(c4)OCO5)CC3)CC[C@]3(C)[C@H](CC[C@@H]4[C@@]5(C)CC[C@H](OC(=O)CC(C)(C)C(=O)O)C(C)(C)[C@@H]5CC[C@]43C)[C@@H]12 [Compound 4]
[1]; [4]
  IC50: 0.0191 µM
[1]; [5]
  IC50: 0.019 ± 0.0054 µM
[2]
  activity increase compared with 3 against NL4–3: three-fold
[3]
  activity increase compared with 3 against NL4–3/V370A: 51 fold

## C=C(C)[C@@H]1CC[C@]2(C(=O)N3CCN(C(=O)/C=C/c4ccc(OC)c(OC)c4)CC3)CC[C@]3(C)[C@H](CC[C@@H]4[C@@]5(C)CC[C@H](OC(=O)CC(C)(C)C(=O)O)C(C)(C)[C@@H]5CC[C@]43C)[C@@H]12 [Compound 9b]
[1]; [4]
  IC50: 0.0288 µM
[1]; [5]
  IC50: 0.029 ± 0.0093 µM

## C=C(C)[C@@H]1CC[C@]2(C(=O)N3CCN(C(=O)/C=C/c4ccc(N(C)C)cc4)CC3)CC[C@]3(C)[C@H](CC[C@@H]4[C@@]5(C)CC[C@H](OC(=O)CC(C)(C)C(=O)O)C(C)(C)[C@@H]5CC[C@]43C)[C@@H]12 [Compound 9i, (E)-4-(28-(4-(3-(4-(dimethylamino)phenyl)acryloyl)piperazine-1-carbonyl)lup-20(29)-en-3β-oxy)-2,2-dimethyl-4-oxobutanoic acid]
[1]
  activity compared with 4 (EC50 0.019 μM): improved or comparable activity; also recorded: improved or similar activity

## C=C(C)[C@@H]1CC[C@]2(C(=O)N3CCN(C(=O)/C=C/c4ccc(OCOC)c(OCOC)c4)CC3)CC[C@]3(C)[C@H](CC[C@@H]4[C@@]5(C)CC[C@H](OC(=O)CC(C)(C)C(=O)O)C(C)(C)[C@@H]5CC[C@]43C)[C@@H]12 [Compound 9r]
[1]; [4]
  IC50: 0.0501 µM
[1]; [5]
  IC50: 0.05 ± 0.021 µM

## C=C(C)[C@@H]1CC[C@]2(C(=O)N3CCN(C(=O)/C=C/c4ccc(OCOC)c(OC)c4)CC3)CC[C@]3(C)[C@H](CC[C@@H]4[C@@]5(C)CC[C@H](OC(=O)CC(C)(C)C(=O)O)C(C)(C)[C@@H]5CC[C@]43C)[C@@H]12 [Compound 9t, (E)-4-(28-(4-(3-(3-methoxy-4-(methoxymethoxy)phenyl)acryloyl)piperazine-1-carbonyl)lup-20(29)-en-3β-oxy)-2,2-dimethyl-4-oxobutanoic acid]
[1]
  activity compared with 4 (EC50 0.019 μM): improved or comparable activity; also recorded: improved or similar activity

## C=C(C)[C@@H]1CC[C@]2(C(=O)N3CCN(C(=O)/C=C/c4ccc(O)c(O)c4)CC3)CC[C@]3(C)[C@H](CC[C@@H]4[C@@]5(C)CC[C@H](OC(=O)CC(C)(C)C(=O)O)C(C)(C)[C@@H]5CC[C@]43C)[C@@H]12 [Compound 10a]
[1]; [4]
  IC50: 0.0282 µM
[1]; [5]
  IC50: 0.028 ± 0.0098 µM

## C=C(C)[C@@H]1CC[C@]2(C(=O)N3CCN(C(=O)/C=C/c4ccc(O)c(OC)c4)CC3)CC[C@]3(C)[C@H](CC[C@@H]4[C@@]5(C)CC[C@H](OC(=O)CC(C)(C)C(=O)O)C(C)(C)[C@@H]5CC[C@]43C)[C@@H]12 [Compound 10c, (E)-4-(28-(4-(3-(4-hydroxy-3-methoxyphenyl)acryloyl)piperazine-1-carbonyl)lup-20(29)-en-3β-oxy)-2,2-dimethyl-4-oxobutanoic acid]
[1]
  activity compared with 4 (EC50 0.019 μM): improved or comparable activity; also recorded: improved or similar activity

## C=C(C)[C@@H]1CC[C@]2(C(=O)N3CCN(C(=O)CCc4ccc5c(c4)OCO5)CC3)CC[C@]3(C)[C@H](CC[C@@H]4[C@@]5(C)CC[C@H](OC(=O)CC(C)(C)C(=O)O)C(C)(C)[C@@H]5CC[C@]43C)[C@@H]12 [Compound 13m, 4-(28-(4-(3-(Benzo[d] [1,3]dioxol-5-yl)propanoyl)piperazine-1-carbonyl)lup-20(29)-en-3b-oxy)-2,2-dimethyl-4-oxobutanoic acid]
[1]
  activity compared with 4 (EC50 0.019 μM): improved or comparable activity; also recorded: improved or similar activity

## C=C(C)[C@@H]1CC[C@]2(C(=O)OCCCOC(=O)/C=C/c3ccc(OC)cc3)CC[C@]3(C)[C@H](CC[C@@H]4[C@@]5(C)CC[C@H](OC(=O)CC(C)(C)C(=O)O)C(C)(C)[C@@H]5CC[C@]43C)[C@@H]12 [Compound 20a]
[1]; compared with piperazine-linked 9e
  fold less potent than 9e: 11 fold

## C=C(C)[C@@H]1CC[C@]2(C(=O)N3CCN(CCCCC(=O)N4CCN(C(=O)/C=C/c5ccc6c(c5)OCO6)CC4)CC3)CC[C@]3(C)[C@H](CC[C@@H]4[C@@]5(C)CC[C@H](OC(=O)CC(C)(C)C(=O)O)C(C)(C)[C@@H]5CC[C@]43C)[C@@H]12 [Compound 31]
[1]; [5]
  IC50: 0.012 ± 0.0041 µM

## C=C(C)[C@@H]1CC[C@]2(C(=O)N3CCN(CCCCC(=O)N4CCN(c5cc(NCc6ccccc6)ncn5)CC4)CC3)CC[C@]3(C)[C@H](CC[C@@H]4[C@@]5(C)CC[C@H](OC(=O)CC(C)(C)C(=O)O)C(C)(C)[C@@H]5CC[C@]43C)[C@@H]12 [Compound 32, 4-(28-(4-(5-(4-(6-(Benzylamino)pyrimidin-4-yl)piperazin-1-yl)-5-oxopentyl)piperazine-1-carbonyl)lup-20(29)-en-3β-oxy)-2,2-dimethyl-4-oxobutanoic acid]
[1]
  activity compared with 4 (EC50 0.019 μM): improved or comparable activity; also recorded: improved or similar activity
